Laboratory results published in ChEMBL document CHEMBL1124468, “N-(fluoroethyl)(imidazolylphenyl)formamidines. The issue of the active species of mifentidine” (J Med Chem, 1989).

Columns and labels:
[1] = Dissociation constant for imidazole ring; assay type: physicochemical
Outline: (§1)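 Macroscopic ionization constants (pKa) by potentiometric titration of compound dissolved in previously boiled distilled water with 2 mL methanol; titrated with 0.1 N KOH in 0.1-equivalent additions, pH read at equilibrium after each addition.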

[2] = Dissociation constant for formamidine ring; assay type: physicochemical; outline: as §1
[3] = Percent of monocationic species at a pH of 6.5 was determined
Outline: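 Monocationic percentage at pH 6.5 computed with the Henderson-Hasselbach equation from pKa values measured by potentiometric titration with 0.1 N KOH in water containing a little methanol.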

[4] = Dissociation constant for imidazole ring; ND means not determined because of product insolubility; assay type: physicochemical; outline: as §1
[5] = molecular target: Histamine H2 receptor (Cavia porcellus) (UniProt P47747); assay: Antagonist activity against histamine H2 receptor was evaluated in guinea pig atria; value ranges from (3.8-119)x10E-9; assay type: functional
Outline: (§2)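 Spontaneously beating atria from male Dunkin-Hartley guinea pigs (400–500 g) in oxygenated (O2/CO2 95:5) McEwen's solution, pH 6.5, 32 °C; rate recorded by instantaneous rate meter. Cumulative histamine up to maximal chronotropic response; antagonist equilibrated 60 min. K_B = [B]/(DR − 1), DR being histamine dose ratios at half-maximal response with and without several antagonist concentrations; multiple-regression evaluation.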

[6] = molecular target: Histamine H2 receptor (Cavia porcellus) (UniProt P47747); assay: Antagonist activity against histamine H2 receptor was evaluated in guinea pig atria; value ranges from (3.6-16.1)x10E-9; assay type: functional; outline: as §2
[7] = molecular target: Histamine H2 receptor (Cavia porcellus) (UniProt P47747); assay: Antagonist activity against histamine H2 receptor was evaluated in guinea pig atria; value ranges from (40.2-93.3) x10E-9; assay type: functional; outline: as §2

Chain of Histamine H2 receptor (Cavia porcellus) (P47747 whole entry): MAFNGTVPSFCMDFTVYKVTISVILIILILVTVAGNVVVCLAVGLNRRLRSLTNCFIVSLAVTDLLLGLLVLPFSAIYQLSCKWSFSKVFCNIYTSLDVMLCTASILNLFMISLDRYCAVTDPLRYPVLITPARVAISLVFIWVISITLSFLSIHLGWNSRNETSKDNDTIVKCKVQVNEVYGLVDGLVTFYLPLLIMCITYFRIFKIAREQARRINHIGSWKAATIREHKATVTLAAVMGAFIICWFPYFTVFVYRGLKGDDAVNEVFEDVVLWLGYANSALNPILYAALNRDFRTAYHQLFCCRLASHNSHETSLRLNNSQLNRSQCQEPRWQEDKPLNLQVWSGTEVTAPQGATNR

Row | SMILES | pKa [1] | pKa [2] | pKa [4] | Kb [5] | Kb [6] | Kb [7] | Monocation species [3]
1 | N#C/N=C/Nc1ccc(-c2c[nH]cn2)cc1 |  | < 1 | Insoluble |  |  |  | 
2 | FC(F)C/N=C/Nc1ccc(-c2c[nH]cn2)cc1 | 4.54 | 6.6 |  | 0.021 µM |  |  | 54.64%
3 | FC(F)(F)C/N=C/Nc1ccc(-c2c[nH]cn2)cc1 | 4.45 | 6.14 |  |  | 0.0076 µM |  | 29.5%

The next lines start with results.

Row | pKa [1] | pKa [2] | pKa [4] | Kb [5] | Kb [6] | Kb [7] | SMILES | Monocation species [3]
4 | 5.57 | 8.65 |  |  |  |  | CC/N=C/Nc1ccc(-c2c[nH]cn2)cc1 | 88.78%
5 | 5.55 | 8.12 |  |  |  | 0.061 µM | FCC/N=C/Nc1ccc(-c2c[nH]cn2)cc1 | 87.56%
